Screening results from PubChem.
Shown are actives, neighbours in structure and some others; about 3.4% of the full set was active somewhere.
Runt-SMMHC FRET – inhibitors of RUNX1 Runt–CBFb-SMMHC binding, primary screen, biochemical, FRET, Cerulean-Runt, Venus-CBFb-SMMHC, uHTS | inhibition, % at 20 µM | 0.74% of 220,000 active | Runt-related transcription factor 1 (Homo sapiens) + Core-binding factor subunit beta … | Cerulean-Runt/Venus-CBFb-SMMHC FRET ratio 530/480, 1 h;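 active means mean inhibition across duplicate retests at 20 µM reaching about 50%, limit read from the data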;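 further: 0% = DMSO wells and 100% = wells with excess untagged CBFb-SMMHC; inhibitors lower the FRET ratio by blocking Runt binding to CBFb-SMMHC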
Target sequence (Q01196 whole entry, looked up): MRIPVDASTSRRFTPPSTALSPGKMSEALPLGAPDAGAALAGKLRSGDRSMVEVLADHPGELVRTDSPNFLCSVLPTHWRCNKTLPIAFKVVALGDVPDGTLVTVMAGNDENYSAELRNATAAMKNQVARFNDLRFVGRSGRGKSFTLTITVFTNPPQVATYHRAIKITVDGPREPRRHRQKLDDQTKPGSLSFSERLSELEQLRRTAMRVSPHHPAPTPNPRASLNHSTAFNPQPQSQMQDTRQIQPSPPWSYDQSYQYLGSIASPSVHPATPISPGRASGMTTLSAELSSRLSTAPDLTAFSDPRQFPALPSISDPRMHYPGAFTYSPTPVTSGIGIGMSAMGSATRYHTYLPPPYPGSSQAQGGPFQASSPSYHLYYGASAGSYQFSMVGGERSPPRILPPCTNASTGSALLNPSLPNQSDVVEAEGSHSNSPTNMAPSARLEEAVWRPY
Target sequence (Q13951 whole entry, looked up): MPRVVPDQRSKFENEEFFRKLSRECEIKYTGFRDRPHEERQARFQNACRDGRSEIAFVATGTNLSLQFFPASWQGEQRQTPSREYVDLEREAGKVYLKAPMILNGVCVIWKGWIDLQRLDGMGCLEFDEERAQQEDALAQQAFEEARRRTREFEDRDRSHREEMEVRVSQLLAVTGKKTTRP
Runt-CBFb FRET – inhibitors of RUNX1 Runt–CBFb binding, primary screen, biochemical, FRET, Cerulean-Runt, Venus-CBFb, uHTS | Cerulean-Runt/Venus-CBFb FRET ratio 530/480, 1 h | 0.46% of 220,000 active | inhibition, % at 20 µM | Runt-related transcription factor 1 (Homo sapiens) + Core-binding factor subunit beta …;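 active means inhibition over about 50% at 20 µM in the single-dose screen, limit read from the data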;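 further: 0% = DMSO wells and 100% = excess unlabeled CBFb competitor control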
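Assay system: Cerulean-Runt domain fusion protein, energy donor; Signal: fluorescence energy transfer, 422 nm excitation, 530/480 nm emission; Timing: 1 h compound exposure, room temperature; Control set: unlabeled CBFb; Medium: Tris buffer pH 7.5 with salts and BSA; Compound: single test concentration of 20 µM, 1% DMSO final; Probe or stimulus: Venus-CBFb 100 nM.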
Efa HMGR inh – inhibitors of E. faecalis class II HMGR, primary screen, biochemical, Enterococcus faecalis. AID 1066, 2008. purified E. faecalis HMGR, NADPH absorbance 340 nm kinetic. inhibition, % at 10 µM. 0.41% of 190,000 active. HMG-CoA reductase (Enterococcus faecalis, mvaE);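 active means inhibition above a set limit, the median over all tested compounds plus 3 SD, cut at about 9.5% in these data; inconclusive means no clear call, values can overlap the other calls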;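 further: enzyme runs in reverse so mevalonate oxidation gives rising NADPH absorbance; 0% = complete reaction with DMSO and 100% = background rate lacking mevalonate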
PHOSPHO1 block – PubChem AID 1565 | inhibition, % at 13.3 µM | recombinant PHOSPHO1, absorbance phosphatase assay | Phosphoethanolamine/phosphocholine phosphatase (Homo sapiens), Q8TCT1 | 1.1% of 290,000 active; in the data active means inhibition above about 60%
RanGTP-Imp inh – inhibitors of RanGTP-importin-beta interaction, primary screen, biochemical, FRET, CFP-Ran, YFP-importin-beta, homogeneous | Ran GTPase (GTP-bound) - importin-beta complex | cell-free CFP-Ran/YFP-importin-beta FRET ratio | inhibition, % (test concentration not listed) | 1.1% of 300,000 active | AID 2216, 2009;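 active means more than half of the replicate wells show a fall in the fluorescence ratio signal beyond about 16%, limit read from the data, passing the limit was not always enough; inconclusive means exactly half of the replicate wells pass the set limit; inactive means fewer than half of replicates pass the limit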;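 further: 0% = DMSO wells and 100% = Ran loaded with GDP instead of GTP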
Wee1 degr inh – Wee1 degradation inhibitors, primary screen, cell-based, HeLa, Wee1K328M-luciferase, luminescence; AID 1321, 2008; Wee1-like protein kinase (Homo sapiens), P30291; reporter increase, % at 5 µM; 1.2% of 220,000 active; HeLa Luc-Wee1K328M stability; 100% = proteasome inhibitor MG132 effect;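 active means activation above the mean of all tested compounds plus 3 SD, set per screening run, cut at about 8.8% in these data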;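 further: cells exposed to compound for 20 h before luminescence read; 0% = DMSO alone and 100% = MG132 at 30 µM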
Starred values were filed as active, the others as inactive; ? = inconclusive; . = no result shown; + = active, no number.

SMILES	Runt-SMMHC FRET	Runt-CBFb FRET	Efa HMGR inh	PHOSPHO1 block	RanGTP-Imp inh	Wee1 degr inh
O=S(=O)(c1ccccc1)c1nc(Nc2ccccc2N2CCOCC2)sc1Cl	3	1	-1	79*	-1	1
CC1(C)[C@@H](O)CC[C@]2(C)C3C(O)C=C4[C@H]5C[C@@](C)(C(=O)O)CC[C@]5(C)CC[C@]4(C)[C@]3(C)CC[C@@H]12 (stereo partly specified)	-1	-5	.	13	0	.
CCC(=S)/C=C1\Sc2ccccc2N1CCCS(=O)(=O)O	32	46	2	64*	2	8
COc1ccc(NC2=CC(=O)CC(c3ccccc3)C2)c(OC)c1 (stereo unspecified)	-6	.	-3	20	?	0
CCN(CC)C(=O)C(=O)Nc1cc(C(F)(F)F)ccc1Cl	28	38	-8	75*	-5	-2
COC(=O)c1ccc2nc(Nc3nc4c(F)cc(F)cc4s3)sc2c1	69	42	3	-2	71*	-3
COC(=O)c1ccc(NC(=O)CNC(=O)C2CCCCC2)c(C)c1	0	0	1	12	-2	10*
COc1ccc2oc(C(=O)Nc3ccc(N4CCOCC4)cc3)c(C)c2c1	.	.	.	.	-1	.
Cc1cccc(NC(=O)CSc2ncnc3nc[nH]c23)c1C	-1	1	-2	99*	-3	-3
Cc1oc2c(CN3CCCC(C)C3)c(O)ccc2c(=O)c1-c1ccccc1 (stereo unspecified)	.	.	.	23	-1	.
C/C(=N\N(Cc1ccccc1)c1ccccc1)c1ccncc1	5	6	-4	-2	6	1
O=C(c1ccc(-c2ccc([N+](=O)[O-])cc2Cl)o1)N1CCOCC1	1	27	-11	17	-4	11*
CCc1ccc(N(CC(=O)NC2CC2)S(=O)(=O)c2ccc(C)cc2)cc1	.	.	.	-7	-5	.
COc1ccc(S(=O)(=O)CCc2nnc(NC(=O)c3ccc(F)cc3)s2)cc1	.	.	.	31	4	.
N=c1c(C(=O)NCc2ccc3c(c2)OCO3)cc2c(=O)n3ccccc3nc2n1Cc1cccnc1	144*	95*	-1	-5	63*	0
COc1cccc(OCCNC(=O)Nc2cc(F)c(F)cc2Cl)c1	1	-1	-4	29	-1	1
Oc1ccc(/C=N/Nc2nc(-c3ccc(Cl)cc3)cc(C(F)(F)F)n2)cc1	5	0	-9	-2	0	10*
O=C(Nc1cccc(Cl)c1Cl)c1ccccc1OCC(=O)N1CCOCC1	.	.	.	23	-4	.
CCCNC(=O)c1noc2c1CCc1cc(OC)ccc1-2	-1	-4	-3	-5	0	10*
COC(=O)c1ccc(NC(=O)CSc2nnc(-c3ccccc3)n2C)cc1	1	-2	-1	-13	6	-1
COc1ccc(C2C3=C(CCCC3=O)N(CC(=O)O)C3=C2C(=O)CCC3)cc1Cl	.	.	.	19	112*	.
c1ccc(-c2ccc(SCc3cccnc3)nn2)nc1	2	3	0	3	-3	2
COc1cccc(CC(=O)Nc2nc3c(s2)C(=O)CC(C)(C)C3)c1	-2	-1	-4	18	-1	0
Cc1ccnc(NC(=O)c2ccc(C(=O)c3ccccc3)cc2)c1	.	.	.	.	-7	.
CNC(=O)c1ccc(OCc2ccccc2)c(OC)c1	-7	0	-2	-7	.	-2
SMILES	Runt-SMMHC FRET	Runt-CBFb FRET	Efa HMGR inh	PHOSPHO1 block	RanGTP-Imp inh	Wee1 degr inh
COc1cccc(CNC(=O)C2CCN(Cc3cnn(-c4ccccc4)c3-n3cccc3)CC2)c1	1	-3	2	5	1	8.9*
Cc1ccc(N2C(=O)[C@@H]3[C@H](C2=O)C2c4ccccc4C=CN2[C@@H]3C(=O)c2ccco2)c(C)c1 (stereo partly specified)	-46	-26	.	39	?	3
O=c1[nH]c(-c2ccncc2)nc2ccccc12	12	43	-1	98*	3	-3
COc1ccc(CC(=O)Nc2ccccc2N2CCCC2)cc1OC	.	.	.	24	7	.
CN(C)c1ccc(NC(=O)CN2CCC(NC(=O)C3CCCCC3)CC2)cc1	.	.	.	27	0	.
COC(=O)Cc1ccc(NC(=S)N2CCCCC2C)cc1 (stereo unspecified)	-1	1	-1	34	-5	3
CC(=O)N1CCN(C(=O)c2cc(C)nc3ccccc23)CC1	3	0	-3	60*	0	-1
CCN1C(=O)/C(=C2/C=Cc3ccccc3N2C)OC1=S	2	4	-9	65*	-3	-1
CCOC(=O)c1c(NC(=O)C(F)(OC)C(F)(F)F)sc2c1CCN(C)C2 (stereo unspecified)	62*	84*	1	-26	76*	4
COc1ccc(N(C)C(=O)C2CCCN2S(=O)(=O)c2cccc3nsnc23)c(OC)c1 (stereo unspecified)	.	.	.	64*	2	.
COc1ccc(Cn2c(C)c(C)c(C#N)c2NC(=O)Nc2ccc(Cl)cc2)cc1	2	3	11*	-4	1	0
COc1cc(Cn2c(=O)oc3ccc(C)cc32)ccc1OC(C)C	-3	-7	14*	-17	-3	0
N#C/C(=C\c1cc([N+](=O)[O-])ccc1Cl)C(N)=O	5	0	-6	20	2	2
Cc1ccc(O)c(NC(=O)CCC2CCCCC2)c1	-8	-2	-5	42	8	9.1*
O=C1/C(=C/C=C/c2ccco2)SC(=S)N1c1ccc(O)cc1	4	29	.	22	-3	-2
c1nc2n(n1)C1=C(CCCC1)C1(CCCCC1)N2	0	-1	-5	28	15*	-3
O=C(Cc1cccs1)N/N=C/c1ccccc1	2	-1	.	-14	0	-3
Nc1c(S(=O)(=O)c2cccs2)c2nc3ccccc3nc2n1CCc1ccccc1	24	10	4	16	?	0
Cc1ccc(NC(=O)C2CCN(S(=O)(=O)c3ccc4c(c3)OCCO4)CC2)c(O)c1	.	.	.	.	-1	.
Cc1cc(CNC(=O)COc2ccccc2)c2ccccc2n1	-1	2	-4	20	1	-1
CC(C)C(=O)Nc1sc2c(c1C(N)=O)CCN(Cc1ccccc1)C2	.	.	.	15	134*	.
